HKDC1 inhibitor – inhibitors of human hexokinase HKDC1. Q2TB90. recombinant HKDC1, G6PDH/diaphorase resazurin coupled fluorescence. inhibition, % at 20 µM. actives 0.16% (n = 340,000);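 active = inhibition above about 35% when tested at 20 µM, limit read from the data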;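 also: plate controls were DMSO wells with enzyme for no effect and DMSO wells lacking enzyme for full effect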
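Test system: HK5 enzyme. Quantity: 5 µg/mL HK5 final. Reagent: glucose and ATP substrates. Schedule: 90 min reaction incubation at room temperature, dark. Technique: resazurin-to-resorufin fluorescence via G6PDH and diaphorase coupling, 525/613 nm. Control set: DMSO wells with and without enzyme mix.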
G6PDH CS – inhibits Leuconostoc G6PDH, flagging false hits in G6PDH-based assays; AID 1020; Purified L. mesenteroides G6PDH, diaphorase/resazurin coupled fluorescence, 45 min; actives 0.12% (n = 200,000); inhibition, % at 5 µM; in the data active = inhibition above about 50%
Diaph act CS – activates diaphorase or chemically reduces, flagging diaphorase assay artifacts. activation factor at 20 µM. actives 0.005% (n = 190,000). AID 1229. Diaphorase/resazurin coupled assay, resorufin fluorescence, 16 min; active compounds read high; 1 = vehicle wells, 0 = NADH-free wells;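 active = diaphorase activity raised at least twofold by the compound at 20 µM; inactive = activation factor below 2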
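Material: bacterial diaphorase enzyme (C. kluyveri); amount: enzyme 0.07 U/mL final; reagent: NADH substrate 0.114 mM plus resazurin dye 0.1 mM, final; doses: single compound dose of 20 µM, 1% DMSO final; timing: 16 min enzyme reaction, ambient temperature; measured by: fluorescence of resorufin, 544 nm excitation, 590 nm emission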
Diaphorase inh – inhibits diaphorase or chemically oxidizes, flagging diaphorase assay artifacts | diaphorase resazurin-to-resorufin fluorescence, NADH, 16 min; bacterial (C. kluyveri) enzyme, not human | inhibition, % at 20 µM | actives 0.69% (n = 190,000);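 active = primary screen inhibition at 20 µM above a set limit, cut at about 50% in these data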;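 also: plate controls were DMSO with full reaction for no effect and wells lacking NADH for full effect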
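Test system: diaphorase enzyme from Clostridium kluyveri; amount: diaphorase at 0.14 U/mL in enzyme working solution; detection: fluorescence of resorufin formed from resazurin, Ex 544/Em 590 nm; times: reaction incubation of 16 min at room temperature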
PfGluPho inh – PfG6PD (Plasmodium falciparum) enzyme inhibition; PfGluPho enzyme, NADPH resazurin-diaphorase fluorescence; inhibition, % at 20 µM; actives 0.78% (n = 350,000);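 active = inhibition reaching at least a set limit at 20 µM in the primary screen, cut at about 59% in these data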;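 also: 0% = DMSO wells with substrate and 100% = DMSO wells lacking glucose-6-phosphate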
HKDC1 act conf – confirmation of human HKDC1 activators. shares compounds with HKDC1 inhibitor. actives 14% (n = 740). AID 504708. inhibition, % at 20 µM. recombinant HKDC1, G6PDH/diaphorase resazurin fluorescence; active compounds read low;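 active = inhibition at or below a set negative limit, negative inhibition meaning the enzyme was activated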
The depositor's hits bear a star. A selection: hits, their analogues and other compounds. The true share with any hit is near 1.2%.

`N=c1c(C(=O)NCc2ccco2)cc2c(=O)n3ccccc3nc2n1Cc1ccc(Cl)cc1` gave HKDC1 inhibitor 6, G6PDH CS -3, Diaph act CS 0.9, Diaphorase inh 11 and PfGluPho inh 12.
COc1ccc(-c2nc3c(C(=O)NCCN(C)C)cccc3c3ccccc23)cc1 was read as HKDC1 inhibitor 39*, PfGluPho inh 47 and HKDC1 act conf 37.
`O=C(O)C1CCCCC1C(=O)Nc1ccc(S(=O)(=O)N2CCCCC2)cc1` (stereo unspecified) gave HKDC1 inhibitor -6 and PfGluPho inh -13.
For Cc1cc(C)c(S(=O)(=O)/N=C2\C=C(Nc3ccc(C(=O)O)cc3)C(=O)c3ccccc32)c(C)c1 the results were HKDC1 inhibitor 41*, PfGluPho inh 57 and HKDC1 act conf 40.
Screening CCOc1ccccc1OC(=O)c1cc2ccccc2oc1=O returned HKDC1 inhibitor -11, G6PDH CS 6, Diaph act CS 1.1, Diaphorase inh -5 and PfGluPho inh 8.
Screening CC(=O)N1c2ccccc2Sc2ccc3ccccc3c21 returned PfGluPho inh 25.
COc1ccccc1Nc1ccc2c(O)cc(S(=O)(=O)O)cc2c1 was read as HKDC1 inhibitor 38*, PfGluPho inh 32 and HKDC1 act conf 9.
For COc1ccccc1OC[C@H](O)CO the results were HKDC1 inhibitor -3 and PfGluPho inh -20.
O=C1C=C(N2CCCCC2)c2ccccc2C1=O was read as HKDC1 inhibitor 81*, PfGluPho inh 48 and HKDC1 act conf 86.
CN(C(=O)c1ccc(NC(=O)Cc2cccc(NC(=O)C3CCN(C(=O)c4ccccc4)CC3)c2)cc1)C1CCCC1 was read as HKDC1 inhibitor -5 and PfGluPho inh -3.
For COC(=O)CCC(=O)OC1(C)C(=O)C2=COC(c3ccc(OC)cc3)=CC2=C(Br)C1=O (stereo unspecified) the results were HKDC1 inhibitor 37*, PfGluPho inh 8 and HKDC1 act conf 0.
COC(=O)c1ccc(NC(=O)CN2CCN(CCO)CC2)cc1 was read as HKDC1 inhibitor 0 and PfGluPho inh 3.
CCc1ccc(S(=O)(=O)NCCc2cn3ccccc3n2)s1 was read as HKDC1 inhibitor 39*, G6PDH CS -3, Diaph act CS 0.9, Diaphorase inh 7, PfGluPho inh 9 and HKDC1 act conf 8.
For COc1cccc(C=NN2CCCCCC2)c1OC the results were HKDC1 inhibitor -8 and PfGluPho inh -9.
For O=S(=O)(NNc1ccc(Cl)nn1)c1ccc(F)cc1 the results were HKDC1 inhibitor 4, G6PDH CS 11, Diaph act CS 0.9, Diaphorase inh 12 and PfGluPho inh 38.
Screening CN(c1ccc(C(=O)N2CCN(Cc3ccccc3)CC2)cc1)S(=O)(=O)c1ccccc1 returned HKDC1 inhibitor -76, PfGluPho inh -8 and HKDC1 act conf -24.
For COc1ccc(OC)c(C2CC(=O)N3CN(c4ccccc4F)CSC3=C2C#N)c1 (stereo unspecified) the results were HKDC1 inhibitor 11, G6PDH CS 2, Diaph act CS 0.6, Diaphorase inh 37 and PfGluPho inh 53.
For O=C(CSc1nc(-c2ccc(F)cc2)nc2c1Cc1ccccc1O2)Nc1ccc(C(=O)O)cc1 the results were HKDC1 inhibitor 44*, G6PDH CS -3, Diaph act CS 0.4, Diaphorase inh 60*, PfGluPho inh -24 and HKDC1 act conf -27.
`COCc1cc(C2C(C(=O)c3ccco3)=C(O)C(=O)N2CCOCCO)ccc1O` (stereo unspecified) gave HKDC1 inhibitor 35*, G6PDH CS 1, Diaph act CS 0.8, Diaphorase inh 20, PfGluPho inh 5 and HKDC1 act conf -40*.
COc1ccc(S(=O)(=O)N(C)c2ccc(C(=O)NCc3ccco3)cc2)cc1 was read as HKDC1 inhibitor -4 and PfGluPho inh -1.
`COc1ccc(C(=O)N=c2sc3c(C)ccc(OC)c3n2C)cc1OC` gave HKDC1 inhibitor 1 and PfGluPho inh 22.
For COc1cccc(N/N=C/c2cccc(Br)c2O)c1 the results were HKDC1 inhibitor 2 and PfGluPho inh 30.
O=C(O)c1cccc2cc(-c3ccccc3)oc(=O)c12 was read as HKDC1 inhibitor -6 and PfGluPho inh -13.
O=C1C=CC(=O)N1c1ccc(OC(F)F)cc1 was read as HKDC1 inhibitor -7, G6PDH CS -11, Diaph act CS 0.9, Diaphorase inh 11 and PfGluPho inh 87*.
Screening CCc1ccc(C2=NNC(=Nc3cccc(S(=O)(=O)N(C)C)c3)SC2)cc1 returned HKDC1 inhibitor -177, G6PDH CS 5, Diaph act CS 0.9, Diaphorase inh 11, PfGluPho inh 0 and HKDC1 act conf -141*.
`CCOC(=O)c1ccc(N2CSC3=C(C#N)C(c4ccc(OC)cc4OC)CC(=O)N3C2)cc1` (stereo unspecified) gave HKDC1 inhibitor 3, G6PDH CS 5, Diaph act CS 0.6, Diaphorase inh 42 and PfGluPho inh 54.
Screening CCCCn1c(N)c(N(CC)C(=O)c2ccccc2F)c(=O)[nH]c1=O returned HKDC1 inhibitor -3 and PfGluPho inh 6.
COc1cccc(OC)c1C(=O)NC(C)CCc1ccccc1 (stereo unspecified) was read as HKDC1 inhibitor -7 and PfGluPho inh -8.
`CC(=O)NC1C(=O)N(CCN2CCOCC2)c2ccc(Cl)cc21` (stereo unspecified) gave HKDC1 inhibitor 82*, PfGluPho inh 12 and HKDC1 act conf 61.
Screening COc1cccc(CN(C)S(=O)(=O)c2c(C)noc2C)c1OC returned HKDC1 inhibitor -2 and PfGluPho inh -9.
`CC1=C(C(N)=O)C(c2ccc(Cl)cc2Cl)n2ncnc2N1` (stereo unspecified) gave HKDC1 inhibitor 5, G6PDH CS 4, Diaph act CS 0.9, Diaphorase inh 10 and PfGluPho inh -6.
For CCCCCc1ccc(OCCC[n+]2ccccc2)c(CCCCC)c1 the results were HKDC1 inhibitor 2 and PfGluPho inh 18.
`CCn1c2ccccc2c2nnc(SCc3ccc(C(=O)OC)o3)nc21` gave HKDC1 inhibitor 29, G6PDH CS 5, Diaph act CS 0.6, Diaphorase inh 37, PfGluPho inh 27 and HKDC1 act conf 21.
